Results taken from ChEMBL document CHEMBL1137254, “Structurally simple, potent, Plasmodium selective farnesyltransferase inhibitors that arrest the growth of malaria parasites” (J Med Chem, 2006).

Legend:
[1] = biological target: T1, Protein farnesyltransferase (PFT) (Plasmodium falciparum) (UniProt Q5EI73+Q5EI74); assay: Inhibition of Plasmodium falciparum PFT at 5 nM
[2] = biological target: T1, Protein farnesyltransferase (PFT) (Plasmodium falciparum); assay: Inhibition of Plasmodium falciparum PFT at 50 nM
Plasmodium falciparum [3] = assay: Inhibition of Plasmodium falciparum K1 growth as reduced [3H]hypoxanthine incorporation; assay type: functional; conditions: K1, 72 h, read-out: ED50 (the source's name)
How it was run: (§1)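 Inhibitor in DMSO was added to P. falciparum culture (0.5% parasitemia, 0.5% hematocrit) in RPMI-1640 with 20% human A+ plasma. Cultures were held 48 h at 37 °C under 5% CO2/5% O2/90% N2, then pulsed with [8-3H]hypoxanthine (0.3 μCi) for 24 h more. Cells were harvested and counted by β-scintillation. Background from uninfected RBCs was subtracted, with DMSO set as 100%. ED50 was obtained by linear regression.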

Plasmodium falciparum [4] = assay: Inhibition of Plasmodium falciparum 3D7 growth as reduced [3H]hypoxanthine incorporation; assay type: functional; conditions: 3D7, 72 h, read-out: ED50 (the source's name)
How it was run: as §1

[5] = biological target: T2, Protein farnesyltransferase (PFT) (Plasmodium falciparum, UniProt Q5EI73+Q5EI74); assay: Inhibition of Plasmodium falciparum PFT; assay type: protein-complex assay
T2 sequence (Q5EI73 whole entry): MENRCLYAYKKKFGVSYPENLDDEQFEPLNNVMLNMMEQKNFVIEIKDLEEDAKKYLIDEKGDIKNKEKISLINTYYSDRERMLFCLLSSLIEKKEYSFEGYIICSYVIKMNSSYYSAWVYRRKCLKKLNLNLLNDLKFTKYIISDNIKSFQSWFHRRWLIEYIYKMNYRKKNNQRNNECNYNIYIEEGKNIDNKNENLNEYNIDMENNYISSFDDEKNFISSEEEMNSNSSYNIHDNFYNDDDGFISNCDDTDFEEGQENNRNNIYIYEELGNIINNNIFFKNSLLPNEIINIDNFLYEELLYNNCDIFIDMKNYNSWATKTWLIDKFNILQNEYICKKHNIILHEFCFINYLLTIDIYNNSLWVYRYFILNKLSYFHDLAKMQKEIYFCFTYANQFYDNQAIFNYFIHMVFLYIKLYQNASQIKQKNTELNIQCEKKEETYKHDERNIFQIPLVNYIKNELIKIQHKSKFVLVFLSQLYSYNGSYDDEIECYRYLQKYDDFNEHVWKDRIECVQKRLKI
T2 sequence (Q5EI74 whole entry): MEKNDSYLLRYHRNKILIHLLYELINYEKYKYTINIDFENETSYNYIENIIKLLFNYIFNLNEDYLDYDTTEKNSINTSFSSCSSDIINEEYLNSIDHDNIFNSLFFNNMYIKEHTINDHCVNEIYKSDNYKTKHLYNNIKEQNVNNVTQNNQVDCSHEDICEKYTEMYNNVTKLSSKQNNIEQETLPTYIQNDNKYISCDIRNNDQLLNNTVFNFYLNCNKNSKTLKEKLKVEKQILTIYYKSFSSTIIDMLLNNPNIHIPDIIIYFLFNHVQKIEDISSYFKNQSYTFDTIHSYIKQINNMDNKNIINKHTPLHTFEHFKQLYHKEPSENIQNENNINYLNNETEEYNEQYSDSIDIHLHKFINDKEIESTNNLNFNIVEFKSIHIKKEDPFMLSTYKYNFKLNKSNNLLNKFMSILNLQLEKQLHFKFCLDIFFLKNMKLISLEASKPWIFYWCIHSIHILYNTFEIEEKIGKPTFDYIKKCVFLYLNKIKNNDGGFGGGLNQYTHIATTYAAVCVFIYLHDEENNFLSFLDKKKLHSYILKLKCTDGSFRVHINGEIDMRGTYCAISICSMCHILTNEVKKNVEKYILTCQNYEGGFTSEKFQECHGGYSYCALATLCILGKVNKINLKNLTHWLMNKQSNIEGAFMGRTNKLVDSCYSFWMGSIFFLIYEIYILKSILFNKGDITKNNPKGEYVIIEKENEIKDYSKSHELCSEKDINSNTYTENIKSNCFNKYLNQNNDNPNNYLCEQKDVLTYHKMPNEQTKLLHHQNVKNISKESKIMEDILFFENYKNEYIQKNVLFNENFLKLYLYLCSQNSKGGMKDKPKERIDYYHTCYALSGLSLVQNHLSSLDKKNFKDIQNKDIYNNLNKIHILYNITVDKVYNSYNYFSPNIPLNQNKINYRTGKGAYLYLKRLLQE

[6] = biological target: T1, Protein farnesyltransferase (PFT) (Plasmodium falciparum); assay: Selectivity for inhibition of Plasmodium falciparum PFT over rat PFT; assay type: protein-complex assay
[7] = Apparent permeability in Caco-2 cells; assay type: ADME, cell-based; conditions: human
Mus musculus = organism: Mus musculus; assay: Half life in mouse liver microsome; assay type: ADME; conditions: microsomes
How it was run: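 Pooled female liver microsomes were preincubated at 37 °C for 10 min in phosphate buffer with MgCl2, EDTA, an NADPH regenerating system and glucose-6-phosphate dehydrogenase. Inhibitor was then added in DMSO. Samples were quenched with acetonitrile plus internal standard at set time points and frozen at −20 °C. Parent and metabolites were quantified by LC/MS to give t1/2.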

[8] = Tmax in mouse at 50 mg/kg, po; assay type: ADME, organism-based; set-up: dose 50 mg/kg, route oral; conditions: in vivo
How it was run: (§2)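 Oral gavage at 50 mg/kg in 90% saline, 3% ethanol, 7% Tween; inhibitor concentration in plasma followed over 5 h. Values are averages of three animals per species (mice or rats). Reported parameters are AUC, Cmax, Tmax and elimination t1/2.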

[9] = AUC in mouse at 50 mg/kg, po; assay type: ADME, organism-based; set-up: dose 50 mg/kg, route oral; conditions: plasma
How it was run: as §2

[10] = Cmax in mouse at 50 mg/kg, po; assay type: ADME, organism-based; set-up: dose 50 mg/kg, route oral; conditions: in vivo
How it was run: as §2

[11] = Half life in mouse at 50 mg/kg, po; assay type: ADME, organism-based; set-up: dose 50 mg/kg, route oral; conditions: in vivo, read-out: beta t1/2
How it was run: as §2

inhibition [1]	inhibition [2]	SMILES	also measured
22%	62%	Cn1cnc(S(=O)(=O)N(CCN(Cc2cncn2C)c2ccc(C#N)cc2)Cc2ccncc2)c1	–
0%	56%	CC(=O)N(CCN(Cc1cncn1C)c1ccc(C#N)cc1)Cc1ccccc1	–
61%	94%	Cc1cccc(CN(CCN(Cc2cncn2C)c2ccc(C#N)cc2)S(=O)(=O)c2cn(C)cn2)c1	EC50 (Plasmodium falciparum [3]): 1000 nM; EC50 (Plasmodium falciparum [4]): 300 nM
–	32%	Cn1cnc(S(=O)(=O)N(CCN(Cc2c[nH]cn2)c2ccccc2)Cc2ccccc2)c1	–
74%	96%	Cn1cnc(S(=O)(=O)N(CCN(Cc2cncn2C)c2ccc(C#N)cc2)CC2CCN(c3ncccn3)CC2)c1	–
–	0%	O=S(=O)(c1cccc2cccnc12)N(CCN(Cc1c[nH]cn1)c1ccccc1)Cc1ccccc1	–
18%	74%	Cn1cnc(S(=O)(=O)N(CCN(Cc2cncn2C)c2ccc(C#N)cc2)Cc2cccnc2)c1	–
11%	56%	Cn1cnc(S(=O)(=O)N(CCN(Cc2cncn2C)c2ccc(C#N)cc2)CCn2cccc2)c1	–
56%	93%	Cn1cnc(S(=O)(=O)N(CCN(Cc2cncn2C)c2ccc(C#N)cc2)Cc2cccc(-c3ccccc3)c2)c1	–
–	7%	O=S(=O)(c1ccccc1)N(CCN(Cc1c[nH]cn1)c1ccccc1)Cc1ccccc1	–
–	–	Cn1cnc(S(=O)(=O)N(CCN(Cc2cncn2C)c2ccc(Br)cc2)Cc2ccccn2)c1	IC50 [5]: 1.9 nM; Selectivity ratio [6]: 44
–	80%	Cn1cnc(S(=O)(=O)N(CCN(Cc2c[nH]cn2)c2ccc(Br)cc2)Cc2ccccc2)c1	–
14%	35%	Cn1cncc1CN(CCN(Cc1ccccc1)S(=O)(=O)c1cccc2cccnc12)c1ccc(C#N)cc1	–
39%	85%	Cn1cnc(S(=O)(=O)N(CCN(Cc2cncn2C)c2ccc(C#N)cc2)Cc2ccc(-n3cccc3)cc2)c1	–
57%	92%	CC(C)C(=O)N1CCC(CN(CCN(Cc2cncn2C)c2ccc(C#N)cc2)S(=O)(=O)c2cn(C)cn2)CC1	–
45%	89%	Cn1cnc(S(=O)(=O)N(CCN(Cc2cncn2C)c2ccc(C#N)cc2)Cc2cccc(C#N)c2)c1	EC50 (Plasmodium falciparum [3]): 1800 nM; EC50 (Plasmodium falciparum [4]): 350 nM

inhibition [1]	inhibition [2]	SMILES	also measured
4%	6%	Cn1cnc(S(=O)(=O)N(CCN(Cc2cncn2C)c2ccc(C#N)cc2)CC(=O)NC(C)(C)C)c1	IC50 [5]: > 1000 nM
8%	44%	CC(=O)N1CCC(CN(CCN(Cc2cncn2C)c2ccc(C#N)cc2)S(=O)(=O)c2cn(C)cn2)CC1	–
64%	95%	Cn1cncc1CN(CCN(Cc1ccccc1)S(=O)(=O)c1ccccn1)c1ccc(C#N)cc1	Tmax [8]: 30 min
17%	74%	Cn1cncc1CN(CCN(Cc1ccccc1)S(=O)(=O)c1cccs1)c1ccc(C#N)cc1	–
28%	84%	Cn1cnc(S(=O)(=O)N(CCN(Cc2cncn2C)c2ccc(C#N)cc2)CC2CCOCC2)c1	–
–	5%	O=S(=O)(c1cccs1)N(CCN(Cc1c[nH]cn1)c1ccccc1)Cc1ccccc1	–
25%	80%	C=C(Br)CN(CCN(Cc1cncn1C)c1ccc(C#N)cc1)S(=O)(=O)c1cn(C)cn1	–
5%	5%	Cn1cnc(S(=O)(=O)N(CCN(Cc2cncn2C)c2ccc(C#N)cc2)CC2CCNCC2)c1	–
0%	61%	CC(C)C(=O)N(CCN(Cc1cncn1C)c1ccc(C#N)cc1)Cc1ccccc1	–
–	0%	CN(C)c1cccc2c(S(=O)(=O)N(CCN(Cc3c[nH]cn3)c3ccccc3)Cc3ccccc3)cccc12	–
45%	54%	Cc1ccc(CN(CCN(Cc2cncn2C)c2ccc(C#N)cc2)S(=O)(=O)c2cn(C)cn2)cc1	–
6%	77%	C=C(C)CN(CCN(Cc1cncn1C)c1ccc(C#N)cc1)S(=O)(=O)c1cn(C)cn1	–
37%	74%	Cn1cnc(S(=O)(=O)N(CCN(Cc2cncn2C)c2ccc(C#N)cc2)Cc2cccc(-n3cccc3)c2)c1	EC50 (Plasmodium falciparum [3]): 4000 nM; EC50 (Plasmodium falciparum [4]): 2500 nM
81%	96%	Cn1cnc(S(=O)(=O)N(CCN(Cc2cncn2C)c2ccc(C#N)cc2)CC2CCN(C(=O)OC(C)(C)C)CC2)c1	–
–	0%	O=S(=O)(c1ccc2ccccc2c1)N(CCN(Cc1c[nH]cn1)c1ccccc1)Cc1ccccc1	–
1%	42%	C=CCN(CCN(Cc1cncn1C)c1ccc(C#N)cc1)S(=O)(=O)c1cn(C)cn1	–

SMILES	inhibition [1]	inhibition [2]	also measured
Cn1cnc(S(=O)(=O)N(CCN(Cc2cncn2C)c2ccc(C#N)cc2)CC2CCCCC2)c1	63%	93%	IC50 [5]: 4.5 nM; Selectivity ratio [6]: 1.7; Papp [7]: 1.5 ×10⁻⁶ cm/s
Cn1cncc1CN(CCN(Cc1ccccc1)S(=O)(=O)c1ccccc1)c1ccc(C#N)cc1	18%	69%	IC50 [5]: 8.9 nM; Selectivity ratio [6]: 1.5
Cn1cnc(S(=O)(=O)N(CCN(Cc2cncn2C)c2ccc(C#N)cc2)Cc2ccc(-c3ccccc3)cc2)c1	10%	19%	IC50 [5]: 240 nM; Selectivity ratio [6]: 3.7; T1/2 (Mus musculus): 3 min
Cc1ccccc1CN(CCN(Cc1cncn1C)c1ccc(-c2ccccc2)cc1)S(=O)(=O)c1cn(C)cn1	49%	85%	EC50 (Plasmodium falciparum [3]): 2600 nM; IC50 [5]: 8 nM
Cn1cnc(S(=O)(=O)N(CCN(Cc2cncn2C)c2ccc(C#N)cc2)Cc2ccc(C#N)cc2)c1	24%	48%	IC50 [5]: 95 nM; Selectivity ratio [6]: 3.7
Cn1cnc(S(=O)(=O)N(CCN(Cc2cncn2C)c2ccc(Br)cc2)Cc2ccccc2)c1	70%	95%	IC50 [5]: 2 nM
Cn1cnc(S(=O)(=O)N(CCN(Cc2cncn2C)c2ccc(C#N)cc2)Cc2ccccn2)c1	64%	93%	IC50 [5]: 2.1 nM
Cn1cnc(S(=O)(=O)N(CCN(Cc2cncn2C)c2ccc(C#N)cc2)Cc2ccccc2)c1	86%	98%	EC50 (Plasmodium falciparum [3]): 367 nM; AUC [9]: 1.87 µM·h; Cmax [10]: 740 nM; half-life [11]: 95.9 min; Tmax [8]: 30 min
CN(C)c1cccc2c(S(=O)(=O)N(CCN(Cc3cncn3C)c3ccc(C#N)cc3)Cc3ccccc3)cccc12	6%	29%	IC50 [5]: 55 nM; Selectivity ratio [6]: 3.3
